Reference: ChEMBL document CHEMBL4038350 (J Med Chem, 2017)
Non-standard residues stand in square brackets, D forms with d. Residues, ends and D or L forms follow the SMILES beside them.

How the values were obtained:
Assay type in all cases: functional, cell-based
Melanocortin receptor 4 [1] = target: T1, Melanocortin receptor 4 (Mus musculus, UniProt P56450); experiment: Agonist activity at mouse melanocortin receptor 4 expressed in HEK293 cells assessed as increase in cAMP accumulation after 2 hrs by AlphaScreen assay
T1 sequence (P56450 whole entry): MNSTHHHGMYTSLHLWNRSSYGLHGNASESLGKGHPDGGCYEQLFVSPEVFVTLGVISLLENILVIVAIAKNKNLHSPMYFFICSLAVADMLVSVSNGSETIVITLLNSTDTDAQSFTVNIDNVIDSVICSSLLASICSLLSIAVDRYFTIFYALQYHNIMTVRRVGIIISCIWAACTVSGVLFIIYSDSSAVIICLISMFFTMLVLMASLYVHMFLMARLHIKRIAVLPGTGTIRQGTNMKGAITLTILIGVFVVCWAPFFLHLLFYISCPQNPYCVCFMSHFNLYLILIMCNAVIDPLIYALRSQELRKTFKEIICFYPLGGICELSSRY

Melanocortin receptor 3 [2] = target: T2, Melanocortin receptor 3 (Mus musculus, UniProt P33033); experiment: Agonist activity at mouse melanocortin receptor 3 expressed in HEK293 cells assessed as increase in cAMP accumulation after 2 hrs by AlphaScreen assay
T2 sequence (P33033 whole entry): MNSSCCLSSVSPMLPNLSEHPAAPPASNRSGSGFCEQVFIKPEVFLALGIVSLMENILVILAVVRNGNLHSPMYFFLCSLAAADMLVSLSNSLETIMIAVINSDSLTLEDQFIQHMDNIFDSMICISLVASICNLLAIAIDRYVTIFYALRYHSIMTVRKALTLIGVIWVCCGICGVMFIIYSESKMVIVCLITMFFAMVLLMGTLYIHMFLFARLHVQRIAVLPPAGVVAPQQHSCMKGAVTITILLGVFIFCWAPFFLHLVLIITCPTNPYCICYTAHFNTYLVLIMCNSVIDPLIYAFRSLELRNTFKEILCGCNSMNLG

Melanocortin receptor 4 [3] = target: T1, Melanocortin receptor 4; experiment: Antagonist activity at mouse melanocortin receptor 4 expressed in HEK293 cells assessed as inhibition of NDP-MSH-induced cAMP accumulation after 2 hrs by AlphaScreen assay; conditions: read-out: pA2 (converted)
[4] = target: Melanocyte-stimulating hormone receptor (Mus musculus) (UniProt Q01727); experiment: Agonist activity at mouse melanocortin receptor 1 expressed in HEK293 cells assessed as increase in cAMP accumulation at 100 uM after 2 hrs by AlphaScreen assay relative to control
Melanocyte-stimulating hormone receptor (Mus musculus), sequence (Q01727 whole entry, looked up): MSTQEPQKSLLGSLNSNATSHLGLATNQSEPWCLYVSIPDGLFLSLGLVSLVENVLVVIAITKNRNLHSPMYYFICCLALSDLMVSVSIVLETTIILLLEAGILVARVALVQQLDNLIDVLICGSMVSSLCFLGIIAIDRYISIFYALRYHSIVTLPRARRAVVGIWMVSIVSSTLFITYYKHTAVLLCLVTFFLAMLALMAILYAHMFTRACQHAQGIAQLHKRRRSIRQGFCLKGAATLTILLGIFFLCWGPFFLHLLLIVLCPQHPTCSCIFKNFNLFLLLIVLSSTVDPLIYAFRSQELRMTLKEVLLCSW
In short: (§1)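 Cyclic peptides were dissolved in DMSO. Receptor-expressing HEK293 cells in IBMX-containing stimulation buffer (pH 7.4) were stimulated for 2 h at room temperature. cAMP was then detected by competitive AlphaScreen after a 2 h lysis/bead step. […] Values come from at least three independent experiments.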

Melanocortin receptor 3 [5] = target: T2, Melanocortin receptor 3; experiment: Antagonist activity at mouse melanocortin receptor 3 expressed in HEK293 cells assessed as inhibition of NDP-MSH-induced cAMP accumulation after 2 hrs by AlphaScreen assay; conditions: read-out: pA2 (converted)
[6] = target: Melanocortin receptor 5 (Mus musculus) (UniProt P41149); experiment: Inverse agonist activity at mouse melanocortin receptor 5 expressed in HEK293 cells assessed as decrease in cAMP accumulation at 510 nM after 2 hrs by AlphaScreen assay relative to control; set-up: scale not given: the % may be the effect or the level left
Melanocortin receptor 5 (Mus musculus), sequence (P41149 whole entry): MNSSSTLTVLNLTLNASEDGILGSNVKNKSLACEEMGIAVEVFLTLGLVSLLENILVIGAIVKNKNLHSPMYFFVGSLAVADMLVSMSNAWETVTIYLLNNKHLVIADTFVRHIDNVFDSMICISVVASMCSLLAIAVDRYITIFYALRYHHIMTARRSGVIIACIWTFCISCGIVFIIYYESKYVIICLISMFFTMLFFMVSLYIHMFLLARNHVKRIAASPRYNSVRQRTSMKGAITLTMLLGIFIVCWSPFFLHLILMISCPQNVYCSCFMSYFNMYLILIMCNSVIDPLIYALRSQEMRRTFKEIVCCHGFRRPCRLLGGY
In short: (§2)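 In mouse MC5R-HEK293 cells, cAMP was measured by AlphaScreen after 2 h peptide exposure (10−4 to 10−13 M) at room temperature. Each replicate was normalized to its signal at 10−10 M. For sigmoidal curves, percent inverse agonism was the change from basal to the high-concentration plateau. Apparent potency was taken as the curve inflection point. Three independent experiments were run.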

[7] = target: Melanocortin receptor 5 (Mus musculus) (UniProt P41149); experiment: Inverse agonist activity at mouse melanocortin receptor 5 expressed in HEK293 cells assessed as decrease in cAMP accumulation at 100 uM after 2 hrs by AlphaScreen assay relative to control; set-up: scale not given: the % may be the effect or the level left
In short: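 Each replicate was normalized to its own signal at 10−10 M (basal). Where no plateau appeared, inverse agonism was reported as percent decrease from basal at 100 μM. Values are from three independent experiments.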

[8] = target: Melanocyte-stimulating hormone receptor (Mus musculus, UniProt Q01727); experiment: Agonist activity at mouse melanocortin receptor 1 expressed in HEK293 cells assessed as increase in cAMP accumulation after 2 hrs by AlphaScreen assay
Melanocyte-stimulating hormone receptor, sequence (Q01727 whole entry): as the sequence (Q01727 whole entry, looked up) above
In short: (§3)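 Donor beads and biotin-cAMP in lysis buffer followed for 2 h. The AlphaScreen signal was read. EC50 came from nonlinear least-squares fits, duplicates, at least three independent experiments.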

Melanocortin receptor 5 = Melanocortin receptor 5 (Mus musculus, UniProt P41149); experiment: Agonist activity at mouse melanocortin receptor 5 expressed in HEK293 cells assessed as increase in cAMP accumulation after 2 hrs by AlphaScreen assay; in short: as §3
Melanocortin receptor 5, sequence (P41149 whole entry): as the sequence (P41149 whole entry) above

[9] = target: Melanocortin receptor 4 (Mus musculus) (UniProt P56450); experiment: Agonist activity at mouse melanocortin receptor 4 expressed in HEK293 cells assessed as increase in cAMP accumulation at 100 uM after 2 hrs by AlphaScreen assay; in short: as §1
Melanocortin receptor 4 (Mus musculus), sequence (P56450 whole entry): as the sequence (P56450 whole entry) above

[10] = target: Melanocortin receptor 3 (Mus musculus) (UniProt P33033); experiment: Agonist activity at mouse melanocortin receptor 3 expressed in HEK293 cells assessed as increase in cAMP accumulation at 100 uM after 2 hrs by AlphaScreen assay relative to control; in short: as §1
Melanocortin receptor 3 (Mus musculus), sequence (P33033 whole entry): as the sequence (P33033 whole entry) above

[11] = target: Melanocortin receptor 5 (Mus musculus) (UniProt P41149); experiment: Inverse agonist activity at mouse melanocortin receptor 5 expressed in HEK293 cells assessed as decrease in cAMP accumulation at 150 nM after 2 hrs by AlphaScreen assay relative to control; set-up: scale not given: the % may be the effect or the level left; in short: as §2
[12] = target: Melanocortin receptor 5 (Mus musculus) (UniProt P41149); experiment: Agonist activity at mouse melanocortin receptor 5 expressed in HEK293 cells assessed as increase in cAMP accumulation at 100 uM after 2 hrs by AlphaScreen assay relative to control; in short: as §1

| Structure (SMILES) | EC50 (Melanocortin receptor 4 [1]) | EC50 (Melanocortin receptor 3 [2]) | Kb (Melanocortin receptor 4 [3]) | Activity [4] | Kb (Melanocortin receptor 3 [5]) | Activity [6] | Activity [7] | EC50 [8] | EC50 (Melanocortin receptor 5) | Activity [9] | Activity [10] | Activity [11] | Activity [12] |
| --- | --- | --- | --- | --- | --- | --- | --- | --- | --- | --- | --- | --- | --- |
| CC(C)[C@@H]1NC(=O)[C@H](Cc2ccccc2)NC(=O)[C@H](Cc2ccccc2)NC(=O)[C@H](CCCNC(=N)N)NC(=O)[C@@H]2CCCN2C(=O)[C@H]2CCCN2C(=O)[C@H](Cc2ccccc2)NC(=O)[C@H](C)NC1=O | > 100 µM | > 100 µM | 1.26 µM | 55% | > 3.16 µM | 25% | – | – | – | – | – | – | – |
| C[C@@H]1NC(=O)[C@H](CC(N)=O)NC(=O)[C@H](Cc2ccccc2)NC(=O)[C@H](Cc2ccccc2)NC(=O)[C@H](CCCNC(=N)N)NC(=O)[C@@H]2CCCN2C(=O)[C@H]2CCCN2C(=O)[C@H](C)NC1=O (cyclo(RFFNAA[dP]P)) | > 100 µM | > 100 µM | 0.00692 µM | – | 0.794 µM | – | 25% | > 100 µM | – | – | – | – | – |
| N=C(N)NCCC[C@@H]1NC(=O)[C@@H]2CCCN2C(=O)[C@H]2CCCN2C(=O)[C@H](Cc2ccccc2)NC(=O)CNC(=O)[C@H](CC(N)=O)NC(=O)[C@H](Cc2ccccc2)NC(=O)[C@H](Cc2ccccc2)NC1=O (cyclo(RFFNGF[dP]P)) | > 100 µM | > 100 µM | 0.794 µM | – | > 3.16 µM | – | 35% | > 100 µM | – | – | – | – | – |
| CCCC[C@@H]1NC(=O)[C@H](Cc2ccccc2)NC(=O)[C@H](Cc2ccccc2)NC(=O)[C@H](CCCNC(=N)N)NC(=O)[C@@H]2CCCN2C(=O)[C@H]2CCCN2C(=O)[C@H](Cc2ccccc2)NC(=O)[C@H](C)NC1=O | > 100 µM | > 100 µM | 0.126 µM | – | > 3.16 µM | – | – | > 100 µM | > 100 µM | – | – | – | – |
| C[C@@H]1NC(=O)[C@H](CC(=O)O)NC(=O)[C@H](Cc2ccccc2)NC(=O)[C@H](Cc2ccccc2)NC(=O)[C@H](CCCNC(=N)N)NC(=O)[C@@H]2CCCN2C(=O)[C@H]2CCCN2C(=O)[C@H](Cc2ccccc2)NC1=O | > 100 µM | > 100 µM | 0.162 µM | – | > 3.16 µM | – | 25% | > 100 µM | – | – | – | – | – |
| C[C@@H]1NC(=O)[C@H](Cc2c[nH]c3ccccc23)NC(=O)[C@H](Cc2ccccc2)NC(=O)[C@H](Cc2ccccc2)NC(=O)[C@H](CCCNC(=N)N)NC(=O)[C@@H]2CCCN2C(=O)[C@H]2CCCN2C(=O)[C@H](Cc2ccccc2)NC1=O (cyclo(RFFWAF[dP]P)) | – | – | 0.155 µM | 80% | 2 µM | – | – | – | – | 50% | 40% | 20% | – |
| N=C(N)NCCC[C@@H]1NC(=O)[C@@H]2CCCN2C(=O)[C@H]2CCCN2C(=O)[C@H](Cc2ccccc2)NC(=O)[C@H](CO)NC(=O)[C@H](CC(N)=O)NC(=O)[C@H](Cc2ccccc2)NC(=O)[C@H](Cc2ccccc2)NC1=O (cyclo(RFFNSF[dP]P)) | > 100 µM | > 100 µM | 0.00631 µM | – | 0.631 µM | – | 30% | > 100 µM | – | – | – | – | – |
| N=C(N)NCCC[C@@H]1NC(=O)[C@@H]2CCCN2C(=O)[C@H]2CCCN2C(=O)[C@H](Cc2ccccc2)NC(=O)[C@H](Cc2ccccc2)NC(=O)[C@H](CC(N)=O)NC(=O)[C@H](Cc2ccccc2)NC(=O)[C@H](Cc2ccccc2)NC1=O | – | – | 1.95 µM | 70% | 1.91 µM | – | – | – | – | 35% | 35% | – | 25% |
| N=C(N)NCCC[C@@H]1NC(=O)[C@@H]2CCCN2C(=O)[C@H]2CCCN2C(=O)[C@H](Cc2ccccc2)NC(=O)[C@H](CC(=O)O)NC(=O)[C@H](CC(N)=O)NC(=O)[C@H](Cc2ccccc2)NC(=O)[C@H](Cc2ccccc2)NC1=O (cyclo(RFFNDF[dP]P)) | > 100 µM | > 100 µM | > 3.16 µM | 65% | > 3.16 µM | – | 25% | – | – | – | – | – | – |
